Experimental data as given in ChEMBL document CHEMBL2040818, “Synthesis and in vitro evaluation of novel tetrazole embedded 1,3,5-trisubstituted pyrazoline derivatives as Entamoeba histolytica growth inhibitors” (Eur J Med Chem, 2012).

Columns and labels:
[1] = Cytotoxicity against human HepG2 cells assessed as cell viability at 50 to 100 uM after 48 hrs by MTT assay
HepG2 = test: Cytotoxicity against human HepG2 cells after 48 hrs by MTT assay; details: HepG2, 48 h
in vitro [2] = details: human, HepG2 cells
in vitro [3] = details: human, HepG2 cells; remark: listed apart in the source
[4] = Selectivity index, ratio of IC50 for human HepG2 cells to IC50 for Entamoeba histolytica HM1:IMSS
Entamoeba histolytica = test: Antiamoebic activity against Entamoeba histolytica HM1:IMSS after 72 hrs by microdilution method; type: functional, organism-based; details: HM-1:IMSS
[5] = Cytotoxicity against human HepG2 cells assessed as cell viability at 100 uM after 48 hrs by MTT assay; type: cell-based; details: read-out: Activity
Summary of the method: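 HepG2 grown in DMEM, 10% heat-inactivated FBS, antibiotics, 37 °C, 5% CO2; 1.2 × 10^4 cells/well pre-grown 48 h, then exposed to compounds (3.13–100 µM; DMSO stocks diluted in medium) for 48 h at 37 °C; MTT read-out at 570 nm, reference 655 nm; viability as % of untreated control; triplicate, repeated thrice.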

Structure (SMILES)	viability at 48 h, 100 µM [1]	IC50 (HepG2)	viability at 48 h, 25 µM (in vitro [2])	viability at 48 h, 3.13 µM (in vitro [3])	Ratio IC50 [4]	IC50 (Entamoeba histolytica)	viability at 48 h, 100 µM [5]
O=C(/C=C/c1ccc([N+](=O)[O-])cc1)c1ccccc1	40%	64.7 µM	72%	95%	10.74	6.02 µM	–
Cc1ccc(C(=O)/C=C/c2ccc(Cl)cc2)cc1	40%	74.2 µM	72%	95%	14.21	5.22 µM	–
Cc1ccc(C(=O)/C=C/c2ccc([N+](=O)[O-])cc2)cc1	40%	85.6 µM	72%	95%	16.85	5.08 µM	–
COc1ccc(-c2nnnn2CC(=O)N2N=C(c3ccccc3)CC2c2ccccc2)cc1 (configuration not stated)	40%	85.3 µM	72%	95%	16.03	5.32 µM	–
COc1ccc(-c2nnnn2CC(=O)N2N=C(c3ccccc3)CC2c2ccc(Cl)cc2)cc1 (configuration not stated)	40%	80.4 µM	72%	95%	26.62	3.02 µM	–
COc1ccc(-c2nnnn2CC(=O)N2N=C(c3ccccc3)CC2c2ccc(C)cc2)cc1 (configuration not stated)	–	> 100 µM	–	–	>78.12	1.28 µM	≥ 68%
COc1ccc(-c2nnnn2CC(=O)N2N=C(c3ccccc3)CC2c2ccc(OC)cc2)cc1 (configuration not stated)	–	> 100 µM	–	–	>86.2	1.16 µM	≥ 68%
COc1ccc(-c2nnnn2CC(=O)N2N=C(c3ccccc3)CC2c2ccc([N+](=O)[O-])cc2)cc1 (configuration not stated)	40%	79.8 µM	72%	95%	21.68	3.68 µM	–
COc1ccc(-c2nnnn2CC(=O)N2N=C(c3ccc(Cl)cc3)CC2c2ccccc2)cc1 (configuration not stated)	40%	90.6 µM	72%	95%	28.76	3.15 µM	–
COc1ccc(-c2nnnn2CC(=O)N2N=C(c3ccc(Cl)cc3)CC2c2ccc(Cl)cc2)cc1 (configuration not stated)	40%	80.3 µM	72%	95%	17.26	4.65 µM	–
COc1ccc(-c2nnnn2CC(=O)N2N=C(c3ccc(Cl)cc3)CC2c2ccc(C)cc2)cc1 (configuration not stated)	40%	92.6 µM	72%	95%	31.28	2.96 µM	–
COc1ccc(-c2nnnn2CC(=O)N2N=C(c3ccc(Cl)cc3)CC2c2ccc(OC)cc2)cc1 (configuration not stated)	40%	> 100 µM	72%	95%	>38.02	2.63 µM	–
COc1ccc(-c2nnnn2CC(=O)N2N=C(c3ccc(Cl)cc3)CC2c2ccc([N+](=O)[O-])cc2)cc1 (configuration not stated)	40%	86.5 µM	72%	95%	17.68	4.89 µM	–
COc1ccc(-c2nnnn2CC(=O)N2N=C(c3ccc(C)cc3)CC2c2ccccc2)cc1 (configuration not stated)	–	> 100 µM	–	–	>83.33	1.2 µM	≥ 68%
COc1ccc(-c2nnnn2CC(=O)N2N=C(c3ccc(C)cc3)CC2c2ccc(Cl)cc2)cc1 (configuration not stated)	40%	98 µM	72%	95%	34.5	2.84 µM	–
COc1ccc(-c2nnnn2CC(=O)N2N=C(c3ccc(C)cc3)CC2c2ccc(C)cc2)cc1 (configuration not stated)	–	> 100 µM	–	–	>116.27	0.86 µM	≥ 68%

Structure (SMILES)	viability at 48 h, 100 µM [1]	IC50 (HepG2)	viability at 48 h, 25 µM (in vitro [2])	viability at 48 h, 3.13 µM (in vitro [3])	Ratio IC50 [4]	IC50 (Entamoeba histolytica)	viability at 48 h, 100 µM [5]
COc1ccc(-c2nnnn2CC(=O)N2N=C(c3ccc(C)cc3)CC2c2ccc(OC)cc2)cc1 (configuration not stated)	–	> 100 µM	–	–	>92.59	1.08 µM	≥ 68%
COc1ccc(-c2nnnn2CC(=O)N2N=C(c3ccc(C)cc3)CC2c2ccc([N+](=O)[O-])cc2)cc1 (configuration not stated)	40%	> 100 µM	72%	95%	>38.02	2.63 µM	–
O=C(/C=C/c1ccc([N+](=O)[O-])cc1)c1ccc(Cl)cc1	40%	40.2 µM	72%	95%	6.5	6.18 µM	–
O=C(/C=C/c1ccccc1)c1ccc(Cl)cc1	40%	94.7 µM	72%	95%	13.6	6.96 µM	–
COc1ccc(/C=C/C(=O)c2ccc(C)cc2)cc1	40%	> 100 µM	72%	95%	>21.01	4.76 µM	–
COc1ccc(/C=C/C(=O)c2ccc(Cl)cc2)cc1	40%	97.2 µM	72%	95%	19.05	5.1 µM	–
Cc1ccc(/C=C/C(=O)c2ccccc2)cc1	–	–	–	–	–	4.38 µM	–
Cc1ccc(/C=C/C(=O)c2ccc(Cl)cc2)cc1	40%	92.6 µM	72%	95%	17.4	5.32 µM	–
Cc1ccc(C(=O)/C=C/c2ccccc2)cc1	40%	> 100 µM	72%	95%	>20.7	4.83 µM	–
O=C(/C=C/c1ccc(Cl)cc1)c1ccc(Cl)cc1 [4',4-DICHLOROCHALCONE]	40%	82.8 µM	72%	95%	14.13	5.86 µM	–
Cc1ccc(/C=C/C(=O)c2ccc(C)cc2)cc1 [4,4'-DIMETHYLCHALCONE]	40%	> 100 µM	72%	95%	–	4.19 µM	–
O=C(/C=C/c1ccc(Cl)cc1)c1ccccc1 [4-CHLORO CHALCONE]	40%	97.2 µM	72%	95%	13.27	7.32 µM	–
COc1ccc(/C=C/C(=O)c2ccccc2)cc1 [4-METHOXY CHALCONE]	40%	> 100 µM	72%	95%	>16.86	5.93 µM	–
O=C(/C=C/c1ccccc1)c1ccccc1 [CHALCONE]	40%	> 100 µM	72%	95%	>7.78	12.9 µM	–
Cc1ncc([N+](=O)[O-])n1CCO [METRONIDAZOLE]	–	> 100 µM	–	95%	>55.55	–	–
